Columns and labels:
Settings in all cases: stereoisomer not certain
OR4K17 (Homo sapiens) = OR4K17 (Homo sapiens) (UniProt Q8NGC6)
In short: (§1)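 Each entry records the cell line, G-protein, co-transfected protein and tags used. Methods varied with the source, often transient luciferase assays in mammalian cell lines. A receptor–molecule pair is called responsive (active) if the original authors judged its signal statistically different from baseline and non-responsive (inactive) otherwise.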

OR4K2 (Homo sapiens) = OR4K2 (Homo sapiens) (UniProt Q8NGD2)
In short: as §1

OR4K3 (Homo sapiens) = OR4K3 (Homo sapiens) (UniProt Q96R72)
In short: as §1

OR4K5 (Homo sapiens) = OR4K5 (Homo sapiens) (UniProt Q8NGD3)
In short: as §1

OR4L1 (Homo sapiens) = OR4L1 (Homo sapiens) (UniProt Q8NH43)
In short: as §1

OR4M1 (Homo sapiens) = OR4M1 (Homo sapiens) (UniProt Q8NGD0)
In short: as §1

OR4K2 = system: OR4K2
In short: as §1

OR4KF = system: OR4KF
In short: as §1

OR4KH = system: OR4KH
In short: as §1

OR4L1 = system: OR4L1
In short: as §1

Measured: odorant receptor agonist call

Sequence of OR4M1 (Homo sapiens) (Q8NGD0 whole entry): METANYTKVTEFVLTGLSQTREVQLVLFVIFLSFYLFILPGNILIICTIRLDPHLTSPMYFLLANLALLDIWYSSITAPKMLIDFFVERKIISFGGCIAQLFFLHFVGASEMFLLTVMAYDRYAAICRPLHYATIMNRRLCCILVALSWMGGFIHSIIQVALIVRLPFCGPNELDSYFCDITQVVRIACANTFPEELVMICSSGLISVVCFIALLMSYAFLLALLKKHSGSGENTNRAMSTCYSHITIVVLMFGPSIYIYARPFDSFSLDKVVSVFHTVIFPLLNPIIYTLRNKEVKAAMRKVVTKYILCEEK
Sequence of OR4K5 (Homo sapiens) (Q8NGD3 whole entry): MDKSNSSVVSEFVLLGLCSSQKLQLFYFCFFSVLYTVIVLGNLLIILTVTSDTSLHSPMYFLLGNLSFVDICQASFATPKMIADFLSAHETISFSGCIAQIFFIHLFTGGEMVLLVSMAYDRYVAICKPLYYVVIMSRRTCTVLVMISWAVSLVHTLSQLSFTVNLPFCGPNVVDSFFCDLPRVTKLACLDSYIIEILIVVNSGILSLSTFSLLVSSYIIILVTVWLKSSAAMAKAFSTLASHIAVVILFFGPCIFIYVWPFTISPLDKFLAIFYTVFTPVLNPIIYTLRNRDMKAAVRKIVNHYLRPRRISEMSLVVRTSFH
Sequence of OR4L1 (Homo sapiens) (Q8NH43 whole entry): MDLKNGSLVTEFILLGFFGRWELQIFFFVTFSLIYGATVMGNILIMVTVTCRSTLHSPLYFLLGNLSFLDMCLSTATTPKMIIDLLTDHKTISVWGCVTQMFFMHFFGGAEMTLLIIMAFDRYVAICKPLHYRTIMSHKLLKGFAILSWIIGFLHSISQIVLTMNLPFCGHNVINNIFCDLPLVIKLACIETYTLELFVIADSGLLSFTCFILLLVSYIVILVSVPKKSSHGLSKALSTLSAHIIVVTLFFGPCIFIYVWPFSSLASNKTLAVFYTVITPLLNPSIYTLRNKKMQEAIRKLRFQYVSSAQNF
Sequence of OR4K2 (Homo sapiens) (Q8NGD2 whole entry): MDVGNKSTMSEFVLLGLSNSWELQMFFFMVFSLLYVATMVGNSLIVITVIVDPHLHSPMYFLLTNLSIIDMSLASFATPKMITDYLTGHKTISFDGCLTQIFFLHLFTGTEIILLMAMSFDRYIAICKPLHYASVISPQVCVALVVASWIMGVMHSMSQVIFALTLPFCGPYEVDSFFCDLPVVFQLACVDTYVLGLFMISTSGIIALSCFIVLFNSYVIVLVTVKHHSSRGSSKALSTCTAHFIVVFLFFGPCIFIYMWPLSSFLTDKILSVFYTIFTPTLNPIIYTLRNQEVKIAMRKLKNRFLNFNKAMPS
Sequence of OR4K3 (Homo sapiens) (Q96R72 whole entry): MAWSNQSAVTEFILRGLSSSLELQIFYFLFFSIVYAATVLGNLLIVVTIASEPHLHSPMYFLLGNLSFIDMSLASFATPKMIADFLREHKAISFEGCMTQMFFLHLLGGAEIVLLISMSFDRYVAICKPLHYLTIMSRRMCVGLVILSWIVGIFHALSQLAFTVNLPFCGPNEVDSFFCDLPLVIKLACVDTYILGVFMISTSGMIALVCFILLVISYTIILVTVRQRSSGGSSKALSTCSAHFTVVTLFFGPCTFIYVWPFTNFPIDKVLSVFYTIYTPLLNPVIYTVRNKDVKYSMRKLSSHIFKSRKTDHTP
Sequence of OR4K17 (Homo sapiens) (Q8NGC6 as listed by the source): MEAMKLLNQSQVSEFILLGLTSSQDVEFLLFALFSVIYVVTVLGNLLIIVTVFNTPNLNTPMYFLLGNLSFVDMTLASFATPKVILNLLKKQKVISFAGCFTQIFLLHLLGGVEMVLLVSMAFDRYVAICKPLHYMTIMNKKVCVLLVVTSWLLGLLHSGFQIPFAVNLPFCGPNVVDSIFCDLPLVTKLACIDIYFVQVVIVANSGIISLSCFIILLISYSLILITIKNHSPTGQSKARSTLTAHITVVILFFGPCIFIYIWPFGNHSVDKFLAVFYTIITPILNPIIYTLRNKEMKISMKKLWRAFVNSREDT
Sequence of OR4L1 (as listed by the source): as the sequence (Q8NH43 whole entry) above, with R52S counted along it
Sequence of OR4KF (as listed by the source): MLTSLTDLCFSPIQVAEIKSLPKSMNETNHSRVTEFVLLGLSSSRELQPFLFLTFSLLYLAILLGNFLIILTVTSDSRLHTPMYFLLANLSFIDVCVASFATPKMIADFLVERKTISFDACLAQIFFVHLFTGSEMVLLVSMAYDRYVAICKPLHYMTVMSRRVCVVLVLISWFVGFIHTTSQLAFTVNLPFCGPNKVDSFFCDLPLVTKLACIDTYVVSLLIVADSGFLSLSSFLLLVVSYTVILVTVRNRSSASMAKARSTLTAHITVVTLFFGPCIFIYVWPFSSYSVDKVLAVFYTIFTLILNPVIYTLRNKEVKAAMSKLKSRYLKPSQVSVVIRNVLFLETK
Sequence of OR4K2 (as listed by the source): as the sequence (Q8NGD2 whole entry) above, with N307I counted along it
Sequence of OR4KH (as listed by the source): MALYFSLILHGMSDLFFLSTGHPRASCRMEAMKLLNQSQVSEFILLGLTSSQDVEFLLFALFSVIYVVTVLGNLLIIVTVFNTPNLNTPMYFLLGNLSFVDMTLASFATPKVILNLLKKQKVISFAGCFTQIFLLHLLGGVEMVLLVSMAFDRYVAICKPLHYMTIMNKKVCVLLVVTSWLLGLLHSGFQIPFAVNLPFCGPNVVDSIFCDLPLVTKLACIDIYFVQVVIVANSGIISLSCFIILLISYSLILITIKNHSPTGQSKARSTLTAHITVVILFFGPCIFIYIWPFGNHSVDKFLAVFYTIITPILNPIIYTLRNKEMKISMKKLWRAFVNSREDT

Cc1c([N+](=O)[O-])c(C)c([N+](=O)[O-])c(C(C)(C)C)c1[N+](=O)[O-]
inactive: OR4K17 (Homo sapiens) | OR4K2 (Homo sapiens) | OR4K3 (Homo sapiens) | OR4K5 (Homo sapiens) | OR4L1 (Homo sapiens) | OR4M1 (Homo sapiens)

C=CCOC(=O)Cc1ccccc1
not listed: OR4K17 (Homo sapiens) | OR4K3 (Homo sapiens)
inactive: all other assays above
